Test results as given in ChEMBL document CHEMBL5346953, “Dual Piperidine-Based Histamine H3 and Sigma-1 Receptor Ligands in the Treatment of Nociceptive and Neuropathic Pain” (J Med Chem, 2023).
One block for each compound: values may come before it. Active and inactive are the calls of the source. No cut-off for these calls is given here.

Assays:
Histamine H3 receptor [1] = biological target: T1, Histamine H3 receptor (Homo sapiens, UniProt Q9Y5N1); assay: Displacement of [3H]Nalpha-methylhistamine from recombinant human histamine H3 receptor stably expressed in HEK293 cells assessed as inhibition constant by competitive binding based radioligand depletion assay; assay type: cell-based
T1 sequence (Q9Y5N1 whole entry): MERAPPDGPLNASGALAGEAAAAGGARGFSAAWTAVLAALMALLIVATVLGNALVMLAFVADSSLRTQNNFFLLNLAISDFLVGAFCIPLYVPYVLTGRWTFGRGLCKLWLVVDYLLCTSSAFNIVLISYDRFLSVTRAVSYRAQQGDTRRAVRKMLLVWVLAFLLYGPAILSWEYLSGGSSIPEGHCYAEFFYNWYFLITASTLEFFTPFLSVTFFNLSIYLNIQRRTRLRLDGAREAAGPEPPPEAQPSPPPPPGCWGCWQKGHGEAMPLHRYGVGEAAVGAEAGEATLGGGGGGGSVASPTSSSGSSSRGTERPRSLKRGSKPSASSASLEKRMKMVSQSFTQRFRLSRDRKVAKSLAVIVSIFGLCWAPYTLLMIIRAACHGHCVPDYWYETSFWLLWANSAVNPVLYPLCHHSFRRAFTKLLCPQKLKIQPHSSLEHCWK

Mus musculus [2] = assay: Antinociceptive activity in mouse assessed as effect on struggle response latency at 100 ug,ip administration; assay type: functional, organism-based; settings: dose 100.0 µg
Mus musculus [3] = assay: Effect in loperamide-induced antinociception mouse assessed as increase in struggle response latency at ip administration; assay type: functional, organism-based
Mus musculus [4] = assay: Antinociceptive activity in loperamide-induced mouse assessed as increase in struggle response latency struggle response latency at 100 ug,ip administration in presence of naloxone-methiodide; assay type: functional, organism-based; settings: dose 100.0 µg
Mus musculus [5] = assay: Antinociceptive activity in loperamide-induced mouse assessed as increase in struggle response latency struggle response latency at 100 ug,ip administration in presence of PRE-084; assay type: functional, organism-based; settings: dose 100.0 µg
[6] = Neurotoxicity against mouse assessed as impairment of motor coordination at 15 mg/kg,ip administration at 18 rpm by rotarod test; assay type: toxicity, organism-based; settings: in vivo
Outline: (§1)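 Mice received 15 mg/kg i.p. or vehicle. Motor coordination was then measured as time on the rotarod, at 18 and 24 rpm, with a maximum of 60 s.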

[7] = Neurotoxicity against mouse assessed as sedative effect at 15 mg/kg,ip observed after 30 mins of administration; assay type: toxicity, organism-based; settings: in vivo, 0.5 h
Outline: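 Spontaneous locomotor activity was recorded in mice after i.p. dosing at 15 or 30 mg/kg, compared with vehicle, as a test of sedation. Analysis was one-way ANOVA. […]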

[8] = Neurotoxicity against mouse assessed as impairment of motor coordination at 15 mg/kg,ip administration at 24 rpm by rotarod test; assay type: toxicity, organism-based; settings: in vivo; outline: as §1
Histamine H3 receptor [9] = biological target: T1, Histamine H3 receptor; assay: Inhibition of recombinant human histamine H3 receptor stably expressed in HEK293 cells assessed as increase in cAMP accumulation in presence of forskolin incubated for 30 mins by TR-FRET LANCE assay; assay type: functional, cell-based

Ki (Histamine H3 receptor [1]): 0.0275 µM
Structure (SMILES): c1ccc(Cc2ccc(OCCCN3CCCCC3)cc2)cc1

Ki (Histamine H3 receptor [1]): 0.0062 µM
Structure (SMILES): N#Cc1ccc(-c2ccc(OCCCN3CCCCC3)cc2)cc1

Structure (SMILES): Cc1cc(OCCN2CCOCC2)nn1-c1ccc2ccccc2c1
Activity (Mus musculus [2]): inactive
Activity (Mus musculus [3]): Dose-Dependent Effect
Activity (Mus musculus [4]): inactive
Activity (Mus musculus [5]): inactive

IC50 (Histamine H3 receptor [9]): 0.0834 µM
Structure (SMILES): c1ccc(-c2ccc(OCCCN3CCCCCC3)cc2)cc1
Activity [6]: Toxic
Activity [7]: Toxic
Activity [8]: Toxic
